Assay results as given in ChEMBL document CHEMBL1137717, “Synthesis and in vitro antiproliferative activity of novel 1-benzhydrylpiperazine derivatives against human cancer cell lines” (Eur J Med Chem, 2009).

What was measured:
[1] = Cytotoxicity against human NF103 cells assessed as cell survival at 100 uM after 24 hrs by MTT assay relative to control; type: cell-based; settings: read-out: Survival
Outline: (§1)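 Cells grown in DMEM with 10% FCS (HT-29 in McCoy's with 10% FCS), seeded in 96-well plates, and grown 48 h before dosing. Exposed to 100 µM final compound (0.1% DMSO) for 24 h at 37 °C. MTT 1 mg/ml in medium was added for 4 h, formazan dissolved in DMSO, and A570 read. Survival is relative to the 0.1% DMSO control (100%); triplicate, mean ± SD.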

[2] = system: HT-29; test: Cytotoxicity against human HT-29 cells assessed as cell survival at 100 uM after 24 hrs by MTT assay relative to control; type: functional; settings: HT-29, 24 h, read-out: Survival; outline: as §1
[3] = system: HepG2; test: Cytotoxicity against human HepG2 cells assessed as cell survival at 100 uM after 24 hrs by MTT assay relative to control; type: functional; settings: HepG2, 24 h, read-out: Survival; outline: as §1
[4] = system: HeLa; test: Cytotoxicity against human HeLa cells assessed as cell survival at 100 uM after 24 hrs by MTT assay relative to control; type: functional; settings: read-out: Survival; outline: as §1
[5] = system: MCF7; test: Cytotoxicity against human MCF7 cells assessed as cell survival at 100 uM after 24 hrs by MTT assay relative to control; type: functional; settings: MCF7, 24 h, read-out: Survival; outline: as §1

With S=C(Nc1cccc(Cl)c1)N1CCN(C(c2ccccc2)c2ccccc2)CC1 the viability at 24 h, 100 µM [1] was 56.8%, the viability at 100 µM [2] was 69.3% and the viability at 100 µM [3] was 69.5%. The viability at 100 µM [4] was 69.8% and the viability at 100 µM [5] was 73.6%.

S=C(Nc1ccc(Cl)cc1)N1CCN(C(c2ccccc2)c2ccccc2)CC1 showed a viability at 24 h, 100 µM [1] of 54.8%, a viability at 100 µM [2] of 73.8% and a viability at 100 µM [3] of 66.2%. The viability at 100 µM [4] was 73.9% and the viability at 100 µM [5] was 66.9%.

Fc1ccc(NC(=S)N2CCN(C(c3ccccc3)c3ccccc3)CC2)cc1 showed a viability at 24 h, 100 µM [1] of 52.7%, a viability at 100 µM [2] of 47.4% and a viability at 100 µM [3] of 45.4%. It also gave a viability at 100 µM [4] of 48.4% and a viability at 100 µM [5] of 43.9%.

For O=C(N1CCCC1)N1CCN(C(c2ccccc2)c2ccccc2)CC1, the viability at 24 h, 100 µM [1] was 54%, the viability at 100 µM [2] was 70.2% and the viability at 100 µM [3] was 66.2%. For the same compound, the viability at 100 µM [4] was 64.2% and the viability at 100 µM [5] was 71.4%.

Compound O=C(C1CC1)N1CCN(C(c2ccccc2)c2ccccc2)CC1 has a viability at 24 h, 100 µM [1] of 55.1%, a viability at 100 µM [2] of 72% and a viability at 100 µM [3] of 62.9%. For the same compound, the viability at 100 µM [4] was 70.3% and the viability at 100 µM [5] was 61%.

O=S(=O)(c1ccccc1)N1CCN(C(c2ccccc2)c2ccccc2)CC1 gave a viability at 24 h, 100 µM [1] of 57.4%, a viability at 100 µM [2] of 69.3% and a viability at 100 µM [3] of 66.2%. For the same compound, the viability at 100 µM [4] was 61.9% and the viability at 100 µM [5] was 68.1%.

For O=S(=O)(CC(F)(F)F)N1CCN(C(c2ccccc2)c2ccccc2)CC1, the viability at 24 h, 100 µM [1] was 54.9%, the viability at 100 µM [2] was 43.6% and the viability at 100 µM [3] was 47.8%. For the same compound, the viability at 100 µM [4] was 47.7% and the viability at 100 µM [5] was 41.1%.

For O=C(N1CCOCC1)N1CCN(C(c2ccccc2)c2ccccc2)CC1, the viability at 24 h, 100 µM [1] was 56.1%, the viability at 100 µM [2] was 63.4% and the viability at 100 µM [3] was 61.9%. It also gave a viability at 100 µM [4] of 53.9% and a viability at 100 µM [5] of 68.7%.

With COc1ccccc1NC(=S)N1CCN(C(c2ccccc2)c2ccccc2)CC1 the viability at 24 h, 100 µM [1] was 59.7%, the viability at 100 µM [2] was 62.1% and the viability at 100 µM [3] was 61%. The viability at 100 µM [4] was 56.8% and the viability at 100 µM [5] was 54.5%.

COc1cccc(NC(=S)N2CCN(C(c3ccccc3)c3ccccc3)CC2)c1 showed a viability at 24 h, 100 µM [1] of 57.8%, a viability at 100 µM [2] of 64.8% and a viability at 100 µM [3] of 64.5%. For the same compound, the viability at 100 µM [4] was 72.8% and the viability at 100 µM [5] was 58.7%.

For S=C(Nc1ccc(Cl)cc1Cl)N1CCN(C(c2ccccc2)c2ccccc2)CC1, the viability at 24 h, 100 µM [1] was 53.5%, the viability at 100 µM [2] was 68.2% and the viability at 100 µM [3] was 59.2%. The viability at 100 µM [4] was 45.5% and the viability at 100 µM [5] was 45.6%.

Compound CC1(C)C2CCC1(CS(=O)(=O)N1CCN(C(c3ccccc3)c3ccccc3)CC1)C(=O)C2 (stereo not given) has a viability at 24 h, 100 µM [1] of 60.4%, a viability at 100 µM [2] of 79.2% and a viability at 100 µM [3] of 72.6%. The viability at 100 µM [4] was 65.2% and the viability at 100 µM [5] was 61.7%.

In the case of COc1ccc(NC(=S)N2CCN(C(c3ccccc3)c3ccccc3)CC2)cc1, the viability at 24 h, 100 µM [1] is reported as 55.9%, the viability at 100 µM [2] is reported as 55.6% and the viability at 100 µM [3] is reported as 48.8%. The viability at 100 µM [4] was 66% and the viability at 100 µM [5] was 63.7%.

S=C(Nc1ccccc1Cl)N1CCN(C(c2ccccc2)c2ccccc2)CC1 showed a viability at 24 h, 100 µM [1] of 59.1%, a viability at 100 µM [2] of 70.8% and a viability at 100 µM [3] of 71.8%. For the same compound, the viability at 100 µM [4] was 63.1% and the viability at 100 µM [5] was 69.8%.

For O=C(c1ccno1)N1CCN(C(c2ccccc2)c2ccccc2)CC1, the viability at 24 h, 100 µM [1] was 58.6%, the viability at 100 µM [2] was 47.5% and the viability at 100 µM [3] was 46.1%. The viability at 100 µM [4] was 46.8% and the viability at 100 µM [5] was 44.2%.

In the case of O=S(=O)(c1ccc(Cl)cc1F)N1CCN(C(c2ccccc2)c2ccccc2)CC1, the viability at 24 h, 100 µM [1] is reported as 61%, the viability at 100 µM [2] is reported as 76.3% and the viability at 100 µM [3] is reported as 70.1%. For the same compound, the viability at 100 µM [4] was 61.9% and the viability at 100 µM [5] was 64%.
